Published values of several laboratories.
Each line is one published result; the experiments were not run side by side. pEC50, pIC50, pKi: −log10 of the molar value.
F10: Coagulation factor X (F10, Homo sapiens, UniProt P00742)
CNR2: Cannabinoid receptor 2 (CNR2, Homo sapiens, UniProt P34972)
CASR: Extracellular calcium-sensing receptor (CASR, Homo sapiens, UniProt P41180)

CC(=O)N[C@H]1Cc2ccc(cc2)OCCCC[C@@H](C(=O)N[C@@H](CCCNC(=N)N)C(=O)c2nc3ccccc3s2)NC(=O)[C@H](CC(C)C)NC1=O
pIC50 (F10; enzyme activity; inhibitor; absorbance; with preincubation): 5.58

CNC(C)Cc1ccc2c(c1)OCO2 (stereo not shown)
pKi (Solute carrier family 22 member 2 (SLC22A2, Homo sapiens, UniProt O15244); transporter uptake; inhibitor): 5.72

CC(C)C[C@@H]1NC(=O)[C@H](C(C)(C)C)NC(=O)[C@H](Cc2ccc(O)cc2)NC(=O)[C@@H]2CCCN2C(=O)[C@H](CCCCN)NC(=O)[C@H](CCCNC(=N)N)NC1=O
pKi (Neurotensin receptor type 1 (Ntsr1, Rattus norvegicus, UniProt P20789); ligand displacement; flow cytometry): < 4.00

CC(=O)N[C@H]1C/C=C/COc2ccc(cc2)C[C@@H](C(=O)N[C@@H](CCCNC(=N)N)C(=O)c2nc3ccccc3s2)NC(=O)[C@H](CC(C)C)NC1=O
pIC50 (F10; enzyme activity; inhibitor; absorbance; with preincubation): 5.06

CCC(CC)(NC(=O)c1ccc(C2CC2)c(Cc2ccc(F)cc2)n1)C(=O)NCCOCCOCCNC(=O)c1ccc2c(c1)C1(OC2=O)c2ccc(N(C)C)cc2[Si](C)(C)c2cc(N(C)C)ccc21
pKi (CNR2; ligand displacement; radioligand; cell membranes): 6.17

C=C1CC/C=C(\C)CC[C@@H]2[C@@H]1CC2(C)C
pKi (CNR2; ligand displacement; radioligand; cell membranes): < 5.00

C[C@@H](NCCCc1cccc(C(F)(F)F)c1)c1cccc2ccccc12
pEC50 (CASR; G protein activation; agonist; BRET): 7.15

CCCCCc1cc(O)c2c(c1)OC(C)(C)[C@@H]1CC[C@@H](C)C=C21
pKi (CNR2; ligand displacement; radioligand; cell membranes): 7.55

CC(NCc1cccc(-n2cccn2)c1)c1csc2ccccc12 (stereo not shown)
pEC50 (CASR; G protein activation; agonist; BRET): 6.35

CNC(=O)c1ccc(-c2cnn3ccc(C(=O)N(C)c4ccc(Cl)c(C(=O)O)c4)cc23)cc1
pIC50 (Histamine H3 receptor (HRH3, Homo sapiens, UniProt Q9Y5N1); cell-free assay): < 4.52
